Test results from ChEMBL document CHEMBL1629583, “Establishment of in vitro susceptibility testing methodologies and comparative activities of piperacillin in combination with the penem {beta}-lactamase inhibitor BLI-489” (2009).
Values after ≈ are worked out from the molar mass of the structure shown.

Tests used:
Assay type in all cases: functional
Parvimonas micra [1] = assay: Antimicrobial activity against Peptostreptococcus micros clinical isolate after 18 to 22 hrs by broth microdilution method
Parvimonas micra [2] = assay: Antimicrobial activity against Peptostreptococcus micros clinical isolate after 18 to 22 hrs by broth microdilution method in presence of beta-lactamase inhibitor BLI-489
Escherichia coli = assay: Antimicrobial activity against class A extended spectrum beta-lactamase- producing Escherichia coli clinical isolate after 18 to 22 hrs by broth microdilution method in presence of beta-lactamase inhibitor BLI-489
Summary of the method: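 Piperacillin serially diluted with BLI-489 held at a constant 4 μg/ml, by CLSI broth microdilution in Mueller-Hinton II broth. Inoculum was 10^5 CFU/ml. Plates were incubated 18 to 22 h at 35°C in ambient air. MIC was the lowest concentration completely inhibiting growth seen by the unaided eye.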

Enterococcus gallinarum = assay: Antimicrobial activity against Enterococcus gallinarum clinical isolate after 18 to 22 hrs by broth microdilution method in presence of beta-lactamase inhibitor Tazobactam
Summary of the method: (§1)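 Piperacillin-tazobactam was tested by CLSI broth microdilution in Mueller-Hinton II broth against clinical isolates. Inoculum was 10^5 CFU/ml, with 18 to 22 h incubation at 35°C in ambient air. MIC was read as the lowest concentration completely inhibiting visible growth.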

Serratia marcescens = assay: Antimicrobial activity against AmpC beta-lactamase-producing Serratia marcescens clinical isolate after 18 to 22 hrs by broth microdilution method in presence of beta-lactamase inhibitor BLI-489
Summary of the method: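 CLSI broth microdilution in Mueller-Hinton II broth. Piperacillin serial dilutions were combined with BLI-489 held constant at 4 μg/ml. Inoculum was 10^5 CFU/ml. Plates were incubated 18 to 22 h at 35°C in ambient air. MIC was the lowest concentration completely inhibiting growth seen by the unaided eye. Piperacillin-tazobactam interpretive criteria were applied.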

Klebsiella pneumoniae = assay: Antimicrobial activity against class A extended spectrum beta-lactamase- and class D OXA- producing Klebsiella pneumoniae clinical isolate after 18 to 22 hrs by broth microdilution method in presence of beta-lactamase inhibitor Tazobactam; summary of the method: as §1
[3] = test system: Haemophilus parainfluenzae; assay: Antimicrobial activity against Haemophilus parainfluenzae clinical isolate after 18 to 22 hrs by broth microdilution method in presence of beta-lactamase inhibitor Tazobactam
Summary of the method: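 […] was used for CLSI broth microdilution with piperacillin-tazobactam. Inoculum was 10^5 CFU/ml, incubated 18 to 22 h at 35°C in ambient air. MIC was the lowest concentration with no growth visible to the unaided eye.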

Enterococcus faecium = assay: Antimicrobial activity against vancomycin-resistant Enterococcus faecium clinical isolate after 18 to 22 hrs by broth microdilution method in presence of beta-lactamase inhibitor BLI-489
Summary of the method: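 CLSI broth microdilution in Mueller-Hinton II broth. Antibiotic in serial dilution with the β-lactamase inhibitor held at a constant 4 μg/ml. Inoculum 10^5 CFU/ml. Incubated 18 to 22 h at 35°C in ambient air.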

CCN1CCN(C(=O)N[C@@H](C(=O)N[C@@H]2C(=O)N3[C@@H]2SC(C)(C)[C@@H]3C(=O)O)c2ccccc2)C(=O)C1=O [PIPERACILLIN]
MIC50 (Parvimonas micra [1]): 0.12 µg/mL (≈ 0.232 µM)
MIC90 (Parvimonas micra [1]): 0.25 µg/mL (≈ 0.483 µM)
MIC (Parvimonas micra [2]): ≤ 0.015 µg/mL
MIC50 (Parvimonas micra [2]): ≤ 0.015 µg/mL
MIC90 (Parvimonas micra [2]): ≤ 0.015 µg/mL
MIC50 (Escherichia coli): 64 µg/mL
MIC90 (Escherichia coli): 128 µg/mL
MIC50 (Enterococcus gallinarum): 4 µg/mL
MIC90 (Enterococcus gallinarum): 16 µg/mL
MIC50 (Serratia marcescens): 2 µg/mL
MIC90 (Serratia marcescens): 8 µg/mL
MIC50 (Klebsiella pneumoniae): 16 µg/mL
MIC90 (Klebsiella pneumoniae): > 128 µg/mL
MIC50 [3]: 0.06 µg/mL
MIC90 [3]: 0.25 µg/mL
MIC50 (Enterococcus faecium): > 128 µg/mL
